Test results published in ChEMBL document CHEMBL3124940, “Design, synthesis and biological evaluation of D-ring opened galantamine analogs as multifunctional anti-Alzheimer agents” (Eur J Med Chem, 2014).
Calls of active or inactive are those of the source. The calls are words filed in the database; no cut-off is given here.

Legend:
Rattus norvegicus [1] = experiment: Toxicity in Wistar rat assessed as total glutathione level in kidney at 6 umol/100 g body weight, ip by fluorometric analysis relative to control; assay type: organism-based; conditions: in vivo
Procedure, shortened: (§1)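 Rats dosed i.p.; tissues taken after 24 h. For GSH/GSSG, tissue homogenized in 11 volumes of 0.2 M sodium phosphate (5 mM EDTA, pH 8.0) plus 4 volumes of 25% metaphosphoric acid and centrifuged 12 000 × g, 4 °C, 30 min; supernatant read photometrically (GSH) or fluorometrically (GSSG). Lipid peroxidation products measured as TBARS in 19-volume ice-cold saline homogenates, fluorometrically.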

Rattus norvegicus [2] = experiment: Toxicity in Wistar rat assessed as total glutathione level in kidney at 1 umol/100 g body weight, ip by fluorometric analysis relative to control; assay type: organism-based; conditions: in vivo; procedure, shortened: as §1
Rattus norvegicus [3] = experiment: Toxicity in Wistar rat assessed as GSSG level in kidney at 1 umol/100 g body weight, ip by fluorometric analysis relative to control; assay type: organism-based; conditions: in vivo; procedure, shortened: as §1
Rattus norvegicus [4] = experiment: Toxicity in Wistar rat assessed as kidney weight at 6 umol/100 g body weight, ip relative to control; assay type: organism-based; conditions: in vivo
Rattus norvegicus [5] = experiment: Toxicity in Wistar rat assessed as kidney weight at 1 umol/100 g body weight, ip relative to control; assay type: organism-based; conditions: in vivo
Rattus norvegicus [6] = experiment: Toxicity in Wistar rat assessed as lipidperoxidation product level in brain at 1 umol/100 g body weight, ip by fluorometric analysis relative to control; assay type: organism-based; conditions: in vivo; procedure, shortened: as §1
Rattus norvegicus [7] = experiment: Toxicity in Wistar rat assessed as total glutathione level in brain at 1 umol/100 g body weight, ip by fluorometric analysis relative to control; assay type: organism-based; conditions: in vivo; procedure, shortened: as §1
Rattus norvegicus [8] = experiment: Toxicity in Wistar rat assessed as GSSG level in brain at 6 umol/100 g body weight, ip by fluorometric analysis relative to control; assay type: organism-based; conditions: in vivo; procedure, shortened: as §1
Rattus norvegicus [9] = experiment: Toxicity in Wistar rat assessed as GSSG level in brain at 1 umol/100 g body weight, ip by fluorometric analysis relative to control; assay type: organism-based; conditions: in vivo; procedure, shortened: as §1
Rattus norvegicus [10] = experiment: Toxicity in Wistar rat assessed as GSH level in brain at 1 umol/100 g body weight, ip by fluorometric analysis relative to control; assay type: organism-based; conditions: in vivo
Rattus norvegicus [11] = experiment: Toxicity in Wistar rat assessed as brain weight at 6 umol/100 g body weight, ip relative to control; assay type: organism-based; conditions: in vivo
Rattus norvegicus [12] = experiment: Toxicity in Wistar rat assessed as brain weight at 1 umol/100 g body weight, ip relative to control; assay type: organism-based; conditions: in vivo
Rattus norvegicus [13] = experiment: Toxicity in Wistar rat assessed as ethoxycoumarin-O-deethylation activity in liver measured as 7-hydroxycoumarin level at 6 umol/100 g body weight, ip by fluorometric analysis relative to control; assay type: organism-based; conditions: in vivo
Rattus norvegicus [14] = experiment: Toxicity in Wistar rat assessed as ethoxycoumarin-O-deethylation activity in liver measured as 7-hydroxycoumarin level at 1 umol/100 g body weight, ip by fluorometric analysis relative to control; assay type: organism-based; conditions: in vivo
Rattus norvegicus [15] = experiment: Toxicity in Wistar rat assessed as ethylmorphine-N-demethylation activity in liver measured as formaldehyde level at 6 umol/100 g body weight, ip by photometric analysis relative to control; assay type: organism-based; conditions: in vivo
Rattus norvegicus [16] = experiment: Toxicity in Wistar rat assessed as ethylmorphine-N-demethylation activity in liver measured as formaldehyde level at 1 umol/100 g body weight, ip by photometric analysis relative to control; assay type: organism-based; conditions: in vivo
Rattus norvegicus [17] = experiment: Toxicity in Wistar rat assessed as protein content in liver at 6 umol/100 g body weight, ip by Biuret method relative to control; assay type: organism-based; conditions: in vivo
Procedure, shortened: (§2)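 Rats dosed i.p.; after 24 h, liver homogenized 1:3 w/v in 0.1 M sodium phosphate pH 7.4 and centrifuged at 9000 × g, 4 °C, 20 min. Supernatant protein determined by the Biuret method. Ethoxyresorufin-O-deethylation measured fluorometrically as resorufin formed.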

Rattus norvegicus [18] = experiment: Toxicity in Wistar rat assessed as protein content in liver at 1 umol/100 g body weight, ip by Biuret method relative to control; assay type: organism-based; conditions: in vivo; procedure, shortened: as §2
Rattus norvegicus [19] = experiment: Toxicity in Wistar rat assessed as lipidperoxidation product level in liver at 6 umol/100 g body weight, ip relative to control; assay type: organism-based; conditions: in vivo
Rattus norvegicus [20] = experiment: Toxicity in Wistar rat assessed as total glutathione level in liver at 6 umol/100 g body weight, ip by fluorometric analysis relative to control; assay type: organism-based; conditions: in vivo
Procedure, shortened: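 Rats were dosed, killed 24 h later, and liver and other tissues were taken. Samples were homogenized in 11 vol 0.2 M sodium phosphate (5 mM EDTA, pH 8.0) plus 4 vol 25% metaphosphoric acid, then spun at 12 000 × g, 4 °C, 30 min. GSH was read photometrically and GSSG fluorometrically in the supernatant, alongside total glutathione.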

Rattus norvegicus [21] = experiment: Toxicity in Wistar rat assessed as GSH level in liver at 6 umol/100 g body weight, ip by fluorometric analysis relative to control; assay type: organism-based; conditions: in vivo
Rattus norvegicus [22] = experiment: Toxicity in Wistar rat assessed as liver weight at 1 umol/100 g body weight, ip relative to control; assay type: organism-based; conditions: in vivo
Rattus norvegicus [23] = experiment: Toxicity in Wistar rat assessed as body weight at 6 umol/100 g body weight, ip relative to control; assay type: organism-based; conditions: in vivo
[24] = Induction of nitric oxide release in PBS at 100 uM at pH 7.4 after 24 hrs by Griess method in presence of rat serum; assay type: physicochemical; conditions: pH 7.4, 24 h
Procedure, shortened: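 Test compound at 100 µM in phosphate buffer pH 7.4, alone or with 90 µL rat serum added, incubated 37 °C for 24 h. Griess reagent added, then 30 min at 37 °C with gentle shaking; absorbance read at 540 nm and blank-corrected. Nitrite quantified against an NaNO2 calibration curve and expressed as % of a theoretical 1 mol NO per mol nitrate; n = 3.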

[25] = biological target: Amyloid-beta precursor protein (Homo sapiens) (UniProt P05067); experiment: Inhibition of amyloid beta (1 to 42) aggregation (unknown origin) at 5 uM after 1 hr by thioflavin T fluorescence assay
Procedure, shortened: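 Aβ42 stock (200 µM in DMSO) centrifuged 12,000 rpm for 10 min; supernatant used. Compound (2 µL of 0.2–4.0 mM DMSO stock) and 2 µL Aβ42 stock added to 76 µL PBS pH 7.4, incubated 1 h at room temperature. 80 µL of 5 µM ThT in 50 mM glycine-NaOH pH 8.5 then added; fluorescence read at excitation 430 nm, emission 488 nm.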

[26] = biological target: Amyloid-beta precursor protein (Homo sapiens) (UniProt P05067); experiment: Inhibition of amyloid beta (1 to 42) aggregation (unknown origin) at 50 uM after 6 days by atomic force microscopic analysis
Procedure, shortened: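 Compound (2.5 µL of 1.0 mM) and 2.5 µL of 200 µM Aβ42 added to 45 µL PBS (20% TFE, pH 7.4); the control lacks compound. Incubated 37 °C for 6 days, then 3 µL deposited on freshly cleaved mica for 5 min, blown dry and imaged by atomic force microscopy.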

PC-12 = experiment: Neuroprotective activity in rat PC12 cells assessed as decrease in amyloid beta (1 to 42)-induced cytotoxicity after 24 hrs by MTT assay; assay type: functional, cell-based
Procedure, shortened: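 PC12 cells in F-12 with 10% FBS at 37 °C, 5% CO2, plated at 2000 cells/well and grown 24 h. Compound added (final 0.008–10 µM, DMSO below 0.5%) with Aβ42 (final 5 µM), 24 h at 37 °C. Aβ42 prepared by HFIP treatment, dried, taken up to 100 µM in F-12 and held 4 °C for 24 h. MTT for 4 h, DMSO solubilization, read at 540 nm; reported as % of control, three independent trials, mean ± SEM.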

Sequence of Amyloid-beta precursor protein (Homo sapiens) (P05067 whole entry): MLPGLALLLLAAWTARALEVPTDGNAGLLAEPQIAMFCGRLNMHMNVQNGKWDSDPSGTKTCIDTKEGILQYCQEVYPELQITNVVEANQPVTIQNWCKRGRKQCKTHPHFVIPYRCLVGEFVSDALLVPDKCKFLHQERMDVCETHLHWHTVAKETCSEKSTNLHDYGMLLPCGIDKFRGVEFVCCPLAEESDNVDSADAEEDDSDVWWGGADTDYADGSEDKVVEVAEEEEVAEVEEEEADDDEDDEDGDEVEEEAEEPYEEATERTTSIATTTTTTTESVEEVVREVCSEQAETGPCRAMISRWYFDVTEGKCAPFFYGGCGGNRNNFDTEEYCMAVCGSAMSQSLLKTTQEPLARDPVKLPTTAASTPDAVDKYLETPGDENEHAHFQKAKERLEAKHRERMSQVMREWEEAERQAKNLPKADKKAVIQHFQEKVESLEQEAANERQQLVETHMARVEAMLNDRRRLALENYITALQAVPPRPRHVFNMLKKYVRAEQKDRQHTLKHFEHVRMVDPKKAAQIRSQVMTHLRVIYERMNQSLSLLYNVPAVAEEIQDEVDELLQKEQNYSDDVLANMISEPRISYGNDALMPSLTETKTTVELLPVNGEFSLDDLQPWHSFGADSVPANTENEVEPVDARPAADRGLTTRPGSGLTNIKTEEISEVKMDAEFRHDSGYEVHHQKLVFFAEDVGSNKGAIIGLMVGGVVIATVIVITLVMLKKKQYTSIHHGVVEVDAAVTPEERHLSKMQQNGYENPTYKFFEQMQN

COc1ccc2c(c1)oc1cccc(CN(C(=O)CCO[N+](=O)[O-])C(C)C)c12
Activity (Rattus norvegicus [1]): 1800 µg/g
Activity (Rattus norvegicus [2]): 1783 µg/g
Activity (Rattus norvegicus [3]): 161 µg/g
Activity (Rattus norvegicus [4]): 0.84 g
Activity (Rattus norvegicus [5]): 0.93 g
Activity (Rattus norvegicus [6]): 160 nmol/g
Activity (Rattus norvegicus [7]): 814 µg/g
Activity (Rattus norvegicus [8]): 79.1 µg/g
Activity (Rattus norvegicus [9]): 84.8 µg/g
Activity (Rattus norvegicus [10]): 645 µg/g
Activity (Rattus norvegicus [11]): 1.87 g
Activity (Rattus norvegicus [12]): 1.95 g
Activity (Rattus norvegicus [13]): 178 pmol/mg/min
Activity (Rattus norvegicus [14]): 187 pmol/mg/min
Activity (Rattus norvegicus [15]): 0.52 nmol/mg/min
Activity (Rattus norvegicus [16]): 0.48 nmol/mg/min
Activity (Rattus norvegicus [17]): 64.7 mg/mL
Activity (Rattus norvegicus [18]): 66.4 mg/mL
Activity (Rattus norvegicus [19]): 63.9 nmol/g
Activity (Rattus norvegicus [20]): 3320 µg/g
Activity (Rattus norvegicus [21]): 2482 µg/g
Activity (Rattus norvegicus [22]): 7.6 g
Activity (Rattus norvegicus [23]): 259 g
Activity [24]: Active
inhibition [25]: inactive
inhibition [26]: Active
Activity (PC-12): Dose-dependent effect
